93 molecules from PubChem BioAssay AID504382 (The Scripps Research Institute Molecular Screening Center, 2011) can be followed below.

Each structure is given as a SMILES string. About 460 (18%) of roughly 2,500 compounds were called active. A selection follows. Values without a mark were called inactive.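 How the source made its calls: active means mean activation above a cutoff of low control average plus 3 SD from the earlier screen (cut at about 12% in these data); inactive means the rest.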

A short description of this experiment: compound fluorescence interference without thin filaments, confirmation, artefact control for cardiac RTF calcium sensitizer project, biochemical (AID 504382). The following applies: IANBD fluorescence interference counterscreen, buffer, EC20 Ca2+; at 7.2 µM; hits give high values; scaled: EC20 calcium 0, EC100 calcium 100. An outline of the steps: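 Medium: MOPS/KCl/MgCl2/EGTA/NTA/DTT buffer, pH 7.2 | Reagent: EC20 calcium, 0.472 mM | Compound dosing: 7.2 µM single dose | Times: 15 min compound exposure at 25 °C | Signal: Fluorescence, 480/540 nm | Measure: Interference relative to controls | Repeats: Triplicate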
For `CC(=O)c1cccc(NC(=S)NC2CCCCC2)c1`, the fluorescence artifact activation was 0.08%.

As for `O=C(CSc1nc2cc(Cl)ccc2s1)c1cc2ccccc2o1`, the fluorescence artifact activation was 39.2% (active).

Consider `Cc1ccc(/C=C2\Oc3c(ccc(O)c3CN3CCN(CCO)CC3)C2=O)cc1`, for which the fluorescence artifact activation was 4.11%.

Regarding `O=C(O)CCC(=O)NNC(=O)c1ccc(-c2ccccc2)cc1`, the fluorescence artifact activation is 49% (active).

Regarding `COc1ccc2c(c1)cc(C(=O)N[C@@H](CCSC)C(=O)N1CCC[C@H]1C(=O)O)n2C`, the fluorescence artifact activation is 1.37%.

Regarding `CCOC(=O)C(C)(C)Sc1nc2c(cnn2-c2ccc(Cl)cc2)c(=O)[nH]1`, the fluorescence artifact activation is 71.5% (active).

For `O=C(NCc1cccc(C(F)(F)F)c1)c1cccc2c1C(=O)c1ccc(N3CCC(Cc4ccccc4)CC3)cc1S2(=O)=O`, the fluorescence artifact activation is 0.26%.

For `CN(C)S(=O)(=O)c1ccc2c(c1)/C(=C/c1cc3c([nH]1)CCCC3)C(=O)N2`, the fluorescence artifact activation is 3.96%.

As to `O=[n+]1c2c(n([O-])c3cc(F)c(N4CCCC4)cc31)CCCC2`, the fluorescence artifact activation was 50.2% (active).

On to `Cc1ccc2c(c1)CCCN2CC(=O)N(C)c1c(N)n(Cc2ccccc2)c(=O)[nH]c1=O`, for which the fluorescence artifact activation was -0.05%.

Regarding `COC(=O)c1cc(NC(=O)c2ccccc2)c(=O)oc1/C=C/Nc1ccc(Oc2ccccc2)cc1`, the fluorescence artifact activation was 18.6% (active).

Take `Cc1ccccc1NC(=S)Nc1ccc(Br)cc1`: the fluorescence artifact activation was -0.08%.

As to `O=C(NCCN1CCOCC1)c1ccc(CS(=O)(=O)c2c(Cl)cccc2Cl)o1`, the fluorescence artifact activation was -0.03%.

On to `CN(C)Cc1c(O)ccc2c1O/C(=C\C=C\c1ccccc1)C2=O`, for which the fluorescence artifact activation is 0.37%.

With `CCOc1cccc2c1OC1(C)CC2NC(=O)N1c1cccc(C(=O)NCc2ccccn2)c1` (stereo not drawn), the fluorescence artifact activation is 0.6%.

As to `CC(CCc1ccc(O)cc1)NCCC(c1ccccc1)c1ccccc1` (stereo not drawn), the fluorescence artifact activation is 13.1% (active).

In the case of `O=C1NCCN1c1ncc([N+](=O)[O-])s1`, the fluorescence artifact activation was 4.21%.

With `CCCN1C(=O)/C(=C/c2ccc(N3CCCC3)c(C)c2)NC1=S`, the fluorescence artifact activation is 0.06%.

For the molecule `O=C(Nc1cccc2c1N(C(=O)c1ccco1)CCC2)c1ccco1`, the fluorescence artifact activation is 5.02%.

In the case of `Cc1ccc(/C=C2\Oc3c(ccc(O)c3CN3CCN(C)CC3)C2=O)cc1`, the fluorescence artifact activation is 0.13%.

On to `NC(=O)C1(NC(=O)[C@@H]2CC3(CC(c4cccc(NC(=O)[C@@H]5CCC(=O)N5)c4)=NO3)CN2C(=O)c2ccccc2)CC1` (stereo partly drawn), for which the fluorescence artifact activation was 0.3%.

For `CCOC(=O)/C(=C/C=C1\Sc2cc(OCC)c(OCC)cc2N1CC)C(C)=O`, the fluorescence artifact activation is 5.45%.

As to `Cc1ccc(NC(=O)CSc2nnc(-c3cccnc3)s2)cc1`, the fluorescence artifact activation is 258% (active).

As for `CN1CCN(C(=O)c2cc3ccccc3[nH]2)CC1`, the fluorescence artifact activation was -0.01%.

For the molecule `CN1CCS/C1=C/C=C1\SC(=S)N(CC(=O)O)C1=O`, the fluorescence artifact activation was 18.9% (active).

As for `Nc1c(C(=O)C2CC2)sc2nc(-c3ccccc3)cc(C(F)(F)F)c12`, the fluorescence artifact activation was 8.48%.

Take `Cc1ccc(S(=O)(=O)N2CC(C(=O)O)=CC[C@H]2c2ccc(Cl)cc2)cc1`: the fluorescence artifact activation is 0.03%.

As to `COc1ccccc1C(=O)Nc1ccc(OC(C)C(=O)N2CCOCC2)cc1` (stereo not drawn), the fluorescence artifact activation is 822% (active).

`O=C(Nc1ccc(C(=O)N2CCOCC2)cc1)Nc1cccc(Cl)c1`: the fluorescence artifact activation is 8.09%.

In the case of `COc1ccc(S(=O)(=O)N(CC(C)C)C2CCS(=O)(=O)C2)cc1OC` (stereo not drawn), the fluorescence artifact activation was 2.69%.

Consider `Cc1ccc(S(=O)(=O)c2cccc(S(=O)(=O)N3CCOCC3)c2)cc1S(=O)(=O)N1CCOCC1`, for which the fluorescence artifact activation was 6.87%.

On to `COc1cc(/C=C2\N=C3CCCCCN3C2=O)ccc1O`, for which the fluorescence artifact activation is -0.06%.

As to `Cc1c2c(n3c(nc4ccccc43)c1C#N)N(CCN1CCOCC1)CC2`, the fluorescence artifact activation was 0.13%.

For the molecule `O=C(c1ccccc1C(=O)N1CCN(c2ccccc2)CC1)N1CCN(c2ccccc2)CC1`, the fluorescence artifact activation is -0.08%.

Take `COc1cccc(CNC(=O)CN(C)S(=O)(=O)c2cnc[nH]2)c1`: the fluorescence artifact activation was 41.4% (active).

Turning to `Cc1ccc(N=C2NC(=O)/C(=C/c3cccnc3)S2)cc1C`, the fluorescence artifact activation was 0.55%.

Take `CCOC(=O)/C(C#N)=C\c1ccc(N2CCN(C/C=C/c3ccccc3)CC2)cc1`: the fluorescence artifact activation was 0.17%.

Turning to `COc1ccc(Cl)cc1NC(=O)CN(C)C(=O)COc1ccccc1F`, the fluorescence artifact activation was 0.35%.

Regarding `CCOC(=O)c1c(NCC(C)C)c2ccccc2[nH]c1=O`, the fluorescence artifact activation was 39.3% (active).

In the case of `C[C@@H]1C=C(C(=O)N2CCOCC2)O[C@H](OCc2ccc(CO)cc2)C1`, the fluorescence artifact activation is 0.97%.

Turning to `COCCn1c(C)cc(C(=O)COC(=O)c2ccc(Cl)c(S(N)(=O)=O)c2)c1C`, the fluorescence artifact activation is 3.98%.

Turning to `Cn1c(NC(=O)C[n+]2cc(-c3ccc(Cl)cc3)n3c2CCC3)cc(=O)n(C)c1=O`, the fluorescence artifact activation was 1.86%.

In the case of `CC(C)CC1C(C#N)=C(N)SC(N)=C1C#N`, the fluorescence artifact activation was 0.12%.

Regarding `O=c1oc2c3c4c(cc2c(C(F)(F)F)c1CCN1CCOCC1)CCCN4CCC3`, the fluorescence artifact activation is -0.03%.

`C=COc1ccc(N2C(=O)c3ccccc3OC2C)cc1` (stereo not drawn): the fluorescence artifact activation is 2.14%.

Consider `CC(=O)C1=C(O)CCCC1=NCc1nc2ccccc2[nH]1`, for which the fluorescence artifact activation is 0.23%.

On to `CCCCCCN1C=CC(=C/C=C(\C#N)C(=O)OCC)C=C1`, for which the fluorescence artifact activation was 168% (active).

As to `S=C1NC2=C(CCC/C2=C\c2ccccc2)C(c2ccccc2)N1` (stereo not drawn), the fluorescence artifact activation is 0.06%.

As for `CCn1c(Cc2ccccc2)nnc1SCC(=O)OC(C)C`, the fluorescence artifact activation is 0.3%.

Turning to `CCOC(=O)/C(C#N)=C(C)/C=C1\Sc2ccccc2N1CC`, the fluorescence artifact activation is 4.14%.

Turning to `COc1cccc(C2CC(c3ccccc3)n3ncnc3N2)c1` (stereo not drawn), the fluorescence artifact activation was 7.41%.

As to `O=C(COC(=O)C1CC2C=CC1C2)Nc1cccc(S(=O)(=O)N2CCCCCC2)c1` (stereo not drawn), the fluorescence artifact activation was -0.04%.

For the molecule `Cc1cc(O)c(CN(C)C)c2c1C(=O)/C(=C/c1ccco1)O2`, the fluorescence artifact activation is 0%.

For `COc1ncnc2c1N=C1CC(C)(C)CC(N)=C1S2`, the fluorescence artifact activation was 17.8% (active).

Turning to `CCOC(=O)C1CCCN(C2=NC(=O)/C(=C/c3ccc(N(C)C)cc3)S2)C1` (stereo not drawn), the fluorescence artifact activation is 0.84%.

As to `N#C/C(=C\c1ccc(N2CCOCC2)o1)C(=O)NCC1CCCO1` (stereo not drawn), the fluorescence artifact activation is -0.1%.

As to `COC1=C/C(=C/c2c(N)n3c(nc2=O)sc2cc(S(C)(=O)=O)ccc23)C=CC1=O`, the fluorescence artifact activation is 0.11%.

Consider `O=C(O)c1cccc([N+](=O)[O-])c1C(=O)Nc1cccc2ccccc12`, for which the fluorescence artifact activation is 1.51%.

As for `COc1ccc2nc(-c3ccccn3)[nH]c2c1`, the fluorescence artifact activation is 20.2% (active).

For the molecule `Cc1cccc(-n2c(C)cc(C=C3C(=O)c4ccccc4C3=O)c2C)c1`, the fluorescence artifact activation is -0.01%.

Turning to `O=C(O)c1cccc(-c2ccc(/C=N/Nc3ccc([N+](=O)[O-])cc3)o2)c1`, the fluorescence artifact activation is 1.4%.

As to `Cc1ccc([C@@H]2C3COCC=C3C(C#N)=C(N)C2(C#N)C#N)o1` (stereo partly drawn), the fluorescence artifact activation was 0.32%.

In the case of `CCOC(=O)CN1C(=O)N[C@@H](c2cccc(C(F)(F)F)c2)C(C(=O)OC)=C1C`, the fluorescence artifact activation was 0.03%.

For the molecule `Cc1ccc(C(=O)/C=C/c2cn(CC(O)CN3CCOCC3)c3ccccc23)cc1` (stereo not drawn), the fluorescence artifact activation is 0.01%.

With `CN(C)c1ccc(/C=C/C(=O)c2ccccc2O)cc1`, the fluorescence artifact activation is 0%.

For `Cc1noc(C)c1C(=O)Nc1nc2ccccc2s1`, the fluorescence artifact activation is 38.5% (active).

As to `CSCC(C)N1CCC(n2nccc2NC(=O)CCCc2ccccc2)CC1` (stereo not drawn), the fluorescence artifact activation is 26.2% (active).

As to `COc1ccc(N2CCN(C(=O)Cn3nnc(-c4ccccc4N)n3)CC2)cc1`, the fluorescence artifact activation was 20.6% (active).

As to `CC1(C)CC(=O)C(C=Nc2ccc(C(=O)c3ccccc3)cc2N=CC2=C(O)CC(C)(C)CC2=O)=C(O)C1`, the fluorescence artifact activation is 0.03%.

For the molecule `COC(=O)N1CCN(S(=O)(=O)c2ccc(F)cc2)CC1`, the fluorescence artifact activation is -0.07%.

For the molecule `COc1ccc(C(=O)Nn2cnc3scc(-c4cccs4)c3c2=O)c(O)c1`, the fluorescence artifact activation was 7.33%.

In the case of `O=C(CN1CCN(c2ccccc2F)CC1)NCc1ccc(Cl)cc1`, the fluorescence artifact activation was 0.16%.

Consider `NC(=O)[C@@H]1CCCNc2c(I)cc([N+](=O)[O-])cc2C(=O)N[C@@H](CCC(=O)O)C(=O)N[C@@H](CO)C(=O)N1`, for which the fluorescence artifact activation was 0%.

Take `CCOC(=O)C1(Cc2cccc(OC)c2)CCCN(Cc2nccn2CC)C1` (stereo not drawn): the fluorescence artifact activation is 0.29%.

As for `Cc1ccc(Cl)c2c(N=Nc3ccccc3)c(O)[nH]c12`, the fluorescence artifact activation was 0.17%.

As to `COc1ccc(-c2cc(C(F)(F)F)c3c(N)c(C(=O)NCCSC)sc3n2)cc1`, the fluorescence artifact activation is 0.08%.

Regarding `Cc1ccc(/C=C/c2ccc(N(C)C)cc2)[n+](C)c1`, the fluorescence artifact activation was 1.46%.

In the case of `COc1ccc(Nc2cc(C)nc3ccc(OC)cc23)cc1`, the fluorescence artifact activation is 0.01%.

As for `O=[N+]([O-])c1cc(-c2nc(-c3ccncc3)no2)ccc1Cl`, the fluorescence artifact activation is -0.06%.

For `Cc1ccc(/C=C/C(=O)N2CCN(S(=O)(=O)c3ccc(C)c(C)c3)CC2)o1`, the fluorescence artifact activation was 2.09%.

Take `CCOC(=O)COn1c(=O)c(-c2cc3ccccc3o2)[n+]([O-])c2ccccc21`: the fluorescence artifact activation was -0.09%.

In the case of `Cc1ccc(/C=C2\CCC3=C2OC(N)=C(C#N)C3c2ccc(C)cc2)cc1` (stereo not drawn), the fluorescence artifact activation is 0.12%.

Take `COC(C(=O)Nc1c(F)cccc1F)c1ccccc1` (stereo not drawn): the fluorescence artifact activation was 0.18%.

On to `COc1ccc(OCC(=O)OCCNC(=O)c2cccnc2)cc1`, for which the fluorescence artifact activation is 0.14%.

Consider `COC(=O)Cn1cc(/C=C/c2cc[n+](C)cc2)c2ccccc21`, for which the fluorescence artifact activation was 1.9%.

As for `CN(CC(=O)NCc1ccco1)S(=O)(=O)c1cccc2cccnc12`, the fluorescence artifact activation is 6.75%.

As for `O=C1NCCCCC1NS(=O)(=O)c1cccc(C(F)(F)F)c1` (stereo not drawn), the fluorescence artifact activation was 0.33%.

`CCC(C)(C)n1nnnc1C(c1ccc(C)cc1)N1CCN(C(=O)c2ccco2)CC1` (stereo not drawn): the fluorescence artifact activation is 0.17%.

For `CCc1cc[n+](-c2nc3ccccc3nc2[N-]S(=O)(=O)c2ccc(Br)s2)cc1`, the fluorescence artifact activation is -0.02%.

`O=C(NCCOc1ccccc1Cl)C(=O)Nc1ccccc1`: the fluorescence artifact activation was 0.07%.

On to `CN1C(=O)/C(=C\c2ccc(N(C)C)cc2)OC1=S`, for which the fluorescence artifact activation is 57.7% (active).

As to `C/C(O)=c1/ccc2cccc3nc(C)nc1c23`, the fluorescence artifact activation was 13.3% (active).

On to `CCc1cc(C(=O)Nc2ccc(OC)nc2)sc1C`, for which the fluorescence artifact activation was -0.03%.
